Screening results: PubChem, The Scripps Research Institute Molecular Screening Center
Rows were chosen to be rich in hits. Some 3.1% of all compounds tested hit in one or more screens of this group.
CHO parental Ca – counter-screen: ATP calcium response change in parental CHO cells; parental CHO-K1, ATP-induced calcium, Fluo-8 fluorescence; inhibition, % at 5.6 µM; 330,000 tested, 0.63% active; AID 463079;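 active means inhibition above that plate's mean sample inhibition plus 3 SD, cut at about 26% in these data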;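 further: 0% = ATP-challenged DMSO wells and 100% = DMSO wells without ATP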
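material = parental CHO cells | also added = ATP as calcium-mobilizing challenge | dosing = single point at 5.6 µM | detection = intracellular calcium via Fluo-8 no-wash fluorescent dye | read-out = % inhibition | benchmarks = low control ATP plus DMSO, high control DMSO only | repeats = one well per compound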
OX1R antag-1 – blocks the human orexin 1 receptor | CHO/OX1R cells, Fluo-8 calcium fluorescence, orexin A | inhibition, % at 5 µM | 330,000 tested, 0.43% active;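 active means inhibition above its plate's threshold, mean inhibition of all tested compounds on the plate plus 3 SD, cut at about 37% in these data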;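 further: 0% = orexin A challenge wells and 100% = SB-334867-A antagonist wells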
Target sequence (O43613 whole entry, looked up): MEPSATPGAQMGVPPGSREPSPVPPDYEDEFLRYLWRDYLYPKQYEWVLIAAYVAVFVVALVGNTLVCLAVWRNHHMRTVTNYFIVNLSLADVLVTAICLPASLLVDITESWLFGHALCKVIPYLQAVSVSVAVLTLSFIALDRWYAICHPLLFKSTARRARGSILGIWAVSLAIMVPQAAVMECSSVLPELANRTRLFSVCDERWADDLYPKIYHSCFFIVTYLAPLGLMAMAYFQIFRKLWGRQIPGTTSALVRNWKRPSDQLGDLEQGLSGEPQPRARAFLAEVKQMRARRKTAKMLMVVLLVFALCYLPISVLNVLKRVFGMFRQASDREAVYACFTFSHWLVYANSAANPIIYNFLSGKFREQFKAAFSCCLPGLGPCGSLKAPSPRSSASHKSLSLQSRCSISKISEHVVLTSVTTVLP
GalR3 antag – blocks the human galanin receptor 3; O60755; HEK293 GalR3-CNG cAMP membrane potential fluorescence; galR3 body fused to GalR1 C-terminus; inhibition, % at 3 µM; 360,000 tested, 0.44% active; AID 651719;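 active means inhibition above the screen-wide average plus 3 SD, cut at about 13% in these data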;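 further: forskolin and galanin both at EC90 stimulate the cells; cAMP rise reported by CNG channel membrane potential dye signal; 0% = forskolin plus galanin with DMSO and 100% = forskolin alone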
OX1R antag-2 – antagonists of human orexin 1 receptor (OX1R); O43613; OX1R-expressing cells, FRET antagonist read-out; inhibition, % at 6.6 µM; 330,000 tested, 1.8% active; in the data active means inhibition mostly above about 38%, no sharp cut-off; inactive means mostly below about 40%;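 further: 0% = agonist challenge alone and 100% = reference antagonist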
GPR7 antagonist – blocks human GPR7 receptor signaling; inhibition, % at 4.4 µM; GPR7-expressing cells, fluorescence antagonist assay; AID 1861; P48145; 290,000 tested, 1.1% active; in the data active means inhibition above about 16%, passing the limit was not always enough;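 further: cells stimulated with the agonist NPW; 0% = agonist with vehicle and 100% = vehicle without agonist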
The depositor's hits bear a star.

What do the screens show for `COc1ccc(-c2cc(C(=O)OCC(=O)Nc3ccc4c(c3)OCO4)c3ccccc3n2)cc1`?
CHO parental Ca: -10.3; OX1R antag-1: -7.5; GalR3 antag: 0.9; OX1R antag-2: 65.0*; GPR7 antagonist: -6.3

Results for CNC(C)C(=O)NC(C(=O)NC(C)C(=O)NNc1ccccc1)C(C)C (stereo not drawn) ?
GalR3 antag: -5.2

What do the screens show for `Cc1ccc2c(CNCc3ccccc3)cc(=O)oc2c1`?
CHO parental Ca: -17.1; OX1R antag-1: -10.4; GalR3 antag: -10.0; OX1R antag-2: 11.4; GPR7 antagonist: 2.5

How did O=C(Cc1ccc([N+](=O)[O-])cc1)NCC1CCCO1 (stereo not drawn) do in these assays?
CHO parental Ca: -0.2; OX1R antag-1: -1.6; GalR3 antag: -7.3; OX1R antag-2: 22.9; GPR7 antagonist: -19.6

Results for COC(=O)c1ccc2nc(-c3ccco3)c(Cc3ccccc3C(F)(F)F)n2c1 ?
GalR3 antag: -6.4

What do the screens show for `O=Cc1coc([B-](F)(F)F)c1`?
GalR3 antag: -6.8

How did O=[N+]([O-])c1cccc(C2NCC(c3ccccc3Cl)c3c2[nH]c2ccccc32)c1 (stereo not drawn) do in these assays?
CHO parental Ca: 50.1*; OX1R antag-1: 53.1*; GalR3 antag: -6.3; OX1R antag-2: 18.3; GPR7 antagonist: 13.3

Results for Cc1cccc2nc(-c3ccccc3)c(-c3ccc(CN4CCC(n5cc(-c6ccccc6)[nH]c5=O)CC4)cc3)nc12 ?
GalR3 antag: -0.6

What do the screens show for `CCCCCc1ccc(OCCOCCn2c[n+](C)c3ccccc32)c(CCCCC)c1`?
GPR7 antagonist: 39.8*

How did Nc1nc(-c2ccccc2)nc(-c2ccccc2O)n1 do in these assays?
CHO parental Ca: -8.8; OX1R antag-1: 7.0; GalR3 antag: -11.7; OX1R antag-2: 52.4*; GPR7 antagonist: -0.7

Results for COc1ccc(-c2nn(-c3ccccc3)cc2CNC[C@H]2O[C@@H](n3cnc4c(=O)[nH]c(N)nc43)[C@H](O)[C@@H]2O)cc1 ?
GalR3 antag: -1.8

What do the screens show for `CC12C=CC(C)(C3C(=O)NC(=O)C31)C1C3C(=O)NC(=O)C3C12` (stereo not drawn)?
GalR3 antag: -6.5

What do the screens show for `Cc1cc(/C=C2\SC(=S)NC2=O)cc(C)c1O`?
CHO parental Ca: 2.5; OX1R antag-1: -4.2; GalR3 antag: -8.1; OX1R antag-2: 45.7*; GPR7 antagonist: -16.3

What do the screens show for `CCOc1cc(/C=N/NC(=O)CCn2nnc3ccccc32)ccc1O`?
CHO parental Ca: 1.6; OX1R antag-1: -12.4; GalR3 antag: 5.8; OX1R antag-2: 45.6*; GPR7 antagonist: 1.9

How did O=C(Nc1ccon1)c1cc(-c2ccccc2)nc2ccccc12 do in these assays?
CHO parental Ca: -26.1; OX1R antag-1: -12.5; GalR3 antag: -1.0; OX1R antag-2: 21.3; GPR7 antagonist: -2.5

Results for COCCn1cc(C(=S)N2CCCCC2)c2ccccc21 ?
CHO parental Ca: -22.0; OX1R antag-1: -31.3; GalR3 antag: 2.3; OX1R antag-2: 8.4; GPR7 antagonist: -6.7

How did Oc1ccc(C=NNC(=S)Nc2ccccc2)nc1 do in these assays?
GalR3 antag: -6.1

How did COC(=O)c1sccc1NC(=O)c1ccc(C)cc1 do in these assays?
CHO parental Ca: -13.6; OX1R antag-1: -31.9; GalR3 antag: 0.3; OX1R antag-2: 23.2; GPR7 antagonist: 13.0

How did Cc1cc(C)nc(SCc2nc(N)nc(-c3ccccc3O)n2)n1 do in these assays?
CHO parental Ca: -13.0; OX1R antag-1: 11.9; GalR3 antag: -3.6; OX1R antag-2: 55.1*; GPR7 antagonist: 14.8

Results for O=c1cc(-c2ccccc2)c2cc(Cl)c(O)c(CN3CCOCC3)c2o1 ?
CHO parental Ca: -4.1; OX1R antag-1: -3.7; GalR3 antag: -4.5; OX1R antag-2: 65.1*; GPR7 antagonist: -11.8

What do the screens show for `c1csc(-c2csc3nc(CN4CCOCC4)nc(NCc4ccc5c(c4)OCO5)c23)c1`?
CHO parental Ca: -16.8; OX1R antag-1: -18.5; GalR3 antag: -8.1; OX1R antag-2: 18.6; GPR7 antagonist: 19.1*

Results for COc1ccc(CNc2ccc3cn[nH]c3c2)c(OC)c1OC ?
CHO parental Ca: -6.8; OX1R antag-1: 6.5; GalR3 antag: -6.2; OX1R antag-2: 36.9*; GPR7 antagonist: 4.4

How did COc1ccc(S(=O)(=O)N2CCN(CC(=O)Nc3cc(Cl)ccc3Cl)CC2)cc1 do in these assays?
CHO parental Ca: -5.7; OX1R antag-1: -6.9; GalR3 antag: 1.9; OX1R antag-2: 2.1

How did NC(c1ccccc1)c1csc(Nc2ccc(C(=O)NCCCO)cn2)n1 (stereo not drawn) do in these assays?
GalR3 antag: -1.4

Results for Cc1nnc(-c2ccccc2)c[n+]1[O-] ?
CHO parental Ca: 3.0; OX1R antag-1: -2.4; GalR3 antag: 0.9; OX1R antag-2: 56.2*; GPR7 antagonist: -9.4

How did CN1Cc2sc(NC(=S)NC(=O)c3ccccc3)c(C#N)c2CC1(C)C do in these assays?
CHO parental Ca: 34.0*; OX1R antag-1: 40.3*; GalR3 antag: 1.7; OX1R antag-2: 25.2; GPR7 antagonist: -10.7

Results for Cc1ccc(-c2nc3cccnc3s2)cc1NS(=O)(=O)c1ccc2c(c1)OCCO2 ?
CHO parental Ca: -14.9; OX1R antag-1: -24.8; OX1R antag-2: 18.9; GPR7 antagonist: 5.1

Results for C[C@H]1[C@@H](c2ccccc2)Oc2ccc(Cl)cc2S(=O)(=O)N1Cc1ccc(Cl)cc1 ?
GalR3 antag: -7.0

What do the screens show for `Nc1ccc(-c2nc3nc(N)nc(N)c3nc2-c2ccc(N)cc2)cc1`?
CHO parental Ca: -1.6; OX1R antag-1: -8.3; GalR3 antag: -8.8; OX1R antag-2: 39.7*; GPR7 antagonist: -9.8

Results for Cc1cc2c(cc1C)-n1nnnc1C(N1CCN(CC(=O)N3CCCC3)CC1)C(=O)N2 (stereo not drawn) ?
GalR3 antag: -5.1

What do the screens show for `CC(=O)N1c2ccc(S(=O)(=O)N3CCC(C(=O)N4CCC(C)CC4)CC3)cc2CC1C` (stereo not drawn)?
CHO parental Ca: -13.8; OX1R antag-1: -45.1; GalR3 antag: -4.8; OX1R antag-2: 12.7; GPR7 antagonist: -2.1

How did O=C(Nc1ccccc1C(=O)Nc1nnc(C(F)(F)F)s1)c1ccccc1 do in these assays?
CHO parental Ca: 59.4*; OX1R antag-1: 54.0*; GalR3 antag: -5.1; OX1R antag-2: 72.1*; GPR7 antagonist: -10.9

What do the screens show for `CC1CCCCN1C(=O)COC(=O)C1CCN(S(=O)(=O)c2c(Cl)cccc2Cl)CC1` (stereo not drawn)?
CHO parental Ca: -13.4; OX1R antag-1: -18.7; GalR3 antag: -1.0; OX1R antag-2: 10.9; GPR7 antagonist: -16.4
